Data: PubChem BioAssay
The source made the active and inactive calls.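 The calls were made as follows, unless noted: active = viability at or below 30% in both replicate assays; inconclusive = viability at or below 30% in just one of the two assays; inactive = the rest.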

Legend:
[1] = Her2 expression decrease, cell viability multiplex – SKBR3 breast tumor cells, AlphaScreen, ATP viability, primary screen (AID 461;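 active = Her2 level under about 52% in both replicate screens, with viability over 70% of control, limit read from the data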;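 as to Her2 level: lower value means less Her2 protein in the cells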;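 as to viability: percent of carrier control wells set as 100% viability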); conditions: SKBR3 Her2 protein level, 18-24 h, measured here: SKBR3 viability, ATP luminescence, at 10 µM
[2] = molecular target: Receptor tyrosine-protein kinase erbB-2 (Homo sapiens) (UniProt P04626); test: as above; conditions: 18-24 h, at 10 µM, stronger effect = lower value
[3] = reduced viability of SK-BR-3 breast cancer cells – cell-based, 24 h, human, pilot screen (AID 572;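 active = viability at or below 10% of carrier control in both of two separate runs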;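 also: compound exposure lasted between 18 and 24 h rather than exactly 24 h; 100% = carrier-treated control wells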); conditions: SK-BR-3 viability, CellTiter-Glo luminescence, at 10 µM, stronger effect = lower value
[4] = HUVEC growth inhibition – cell-based, human, primary screen (AID 575); conditions: HUVEC proliferation, CellTiter-Glo luminescence, 72 h; at 10 µM; stronger effect = lower value;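 also: 100% = median of untreated cell wells with 0.1% DMSO on each plate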
Procedure, shortened: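 Timing: 72 h treatment at 37 °C; material: HUVEC primary cells; technique: CellTiter-Glo luminescence measuring cellular ATP; controls: vehicle and MePR control wells; measure: percent of median DMSO-control luminescence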

[5] = H69AR cell proliferation blockers – human, duplicate replicates, primary screen (AID 580;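 active = viability at or under a set limit in both replicates, limit being median viability minus 3 SD, cut at about 48% in these data, passing the limit was not always enough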;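 also: 100% = mean luminescence of untreated wells and 0% = no signal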); conditions: H69AR lung tumor cells viability, ATP luminescence, 72 h; at 10 µM; stronger effect = lower value
[6] = MRP1 drug-resistance reversers in H69AR cells – cell-based, doxorubicin co-treatment, pilot screen (AID 601;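 active = viability loss from added drug above about 55%, and viability with drug at most 40%, in both replicates, limit read from the data, passing the limit was not always enough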); conditions: CellTiter-Glo, 72 h, at 10 µM; for differential viability (reversal): stronger effect = higher value
[7] = yeast transport mutant growth inhibition pilot in 384-well plates, post-Golgi transport modulator project (AID 636; in the data active = inhibition above about 31%); conditions: absorbance 615 nm, about 18 h, stronger effect = higher value
[8] = growth suppression of yeast trafficking mutant, preliminary HTS, modulators of trafficking downstream of Golgi apparatus project, 1536-format plate, OD 615 nm (AID 637; in the data active = inhibition above about 30%); conditions: yeast transport mutant growth, absorbance 615 nm, 18 h; stronger effect = higher value
[9] = H69AR cells + 2 uM doxorubicin, measured here: viability with 2 uM doxorubicin, stronger effect = lower value
[10] = H69AR cells, compound alone cytotoxicity

Sequence of Receptor tyrosine-protein kinase erbB-2 (Homo sapiens) (P04626 whole entry, looked up): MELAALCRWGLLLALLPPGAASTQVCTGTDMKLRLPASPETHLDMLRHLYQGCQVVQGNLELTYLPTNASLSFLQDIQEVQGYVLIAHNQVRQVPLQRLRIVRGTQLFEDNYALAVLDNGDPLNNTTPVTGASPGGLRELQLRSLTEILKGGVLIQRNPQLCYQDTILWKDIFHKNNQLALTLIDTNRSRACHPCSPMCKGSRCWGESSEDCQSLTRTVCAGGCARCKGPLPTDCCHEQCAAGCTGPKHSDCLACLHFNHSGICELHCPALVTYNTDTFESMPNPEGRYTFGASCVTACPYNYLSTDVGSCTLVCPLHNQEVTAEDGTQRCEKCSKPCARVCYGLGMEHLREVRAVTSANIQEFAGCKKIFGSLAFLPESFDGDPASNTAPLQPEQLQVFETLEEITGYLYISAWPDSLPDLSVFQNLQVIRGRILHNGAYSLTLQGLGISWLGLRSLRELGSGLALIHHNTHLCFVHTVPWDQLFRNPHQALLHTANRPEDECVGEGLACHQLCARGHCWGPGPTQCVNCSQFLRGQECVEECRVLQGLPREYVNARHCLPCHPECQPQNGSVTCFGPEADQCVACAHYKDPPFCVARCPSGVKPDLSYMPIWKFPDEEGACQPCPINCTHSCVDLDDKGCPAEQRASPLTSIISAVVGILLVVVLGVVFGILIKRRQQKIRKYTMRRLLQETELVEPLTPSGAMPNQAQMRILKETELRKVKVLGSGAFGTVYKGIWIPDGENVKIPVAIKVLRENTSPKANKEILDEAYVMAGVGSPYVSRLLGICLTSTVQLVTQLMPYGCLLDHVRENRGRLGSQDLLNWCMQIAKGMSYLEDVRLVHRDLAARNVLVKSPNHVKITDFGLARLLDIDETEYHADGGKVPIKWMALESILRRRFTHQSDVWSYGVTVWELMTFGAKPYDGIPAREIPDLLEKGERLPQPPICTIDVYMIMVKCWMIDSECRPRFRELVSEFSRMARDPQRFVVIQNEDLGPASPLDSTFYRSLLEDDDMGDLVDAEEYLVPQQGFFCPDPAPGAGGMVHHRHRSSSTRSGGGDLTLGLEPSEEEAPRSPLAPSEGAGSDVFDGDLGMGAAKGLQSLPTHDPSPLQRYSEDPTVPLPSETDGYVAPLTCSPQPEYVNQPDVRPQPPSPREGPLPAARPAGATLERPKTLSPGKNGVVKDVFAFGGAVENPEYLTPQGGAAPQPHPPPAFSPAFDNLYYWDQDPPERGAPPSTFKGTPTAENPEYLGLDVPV

Structure (SMILES) | viability [1] [%] | Her2 level [2] | viability [3] | viability [4] | viability [5] | differential viability (reversal) ([6]; H69AR cells + 2 uM doxorubicin) | viability [6, 9] [%] | viability [6, 10] [%] | inhibition [7] | inhibition [8]
Cc1cc(Cl)ccc1OCCCC(=O)N1CCOCC1 | 90 | 92.5% (inactive) | 90% (inactive) | 99.5% (inactive) | 87.7% (inactive) | 0.08% (inactive) | 87.6 | 87.7 | -5.39% (inactive) | 11.2% (inactive)
CC(NC(=O)Nc1ccccc1)C(c1cccs1)N1CCOCC1 (stereo not given) | 108 | 107% (inactive) | 108% (inactive) | 99.5% (inactive) | 110% (inactive) | 16.3% (inactive) | 93.5 | 110 | -0.38% (inactive) | 4.83% (inactive)
CC(C)C(=O)Nc1cccc(NC(=O)c2cccnc2)c1 | 102 | 98.5% (inactive) | 102% (inactive) | 107% (inactive) | 97.9% (inactive) | -1.67% (inactive) | 99.6 | 97.9 | -2.63% (inactive) | 4.1% (inactive)
COC(=O)c1ccccc1NC(=O)C1CCCCC1C(=O)O (stereo not given) | 103 | 116% (inactive) | 103% (inactive) | 91% (inactive) | 90.3% (inactive) | -1.56% (inactive) | 91.8 | 90.3 | -2.93% (inactive) | -9.52% (inactive)
O=C1CCC(=O)N1OCCCOc1ccc(Br)cc1Cl | 106 | 98.5% (inactive) | 106% (inactive) | 90% (inactive) | 93.5% (inactive) | -2.35% (inactive) | 95.9 | 93.5 | 0.13% (inactive) | 2.22% (inactive)
CCOC(=O)c1oc2ccccc2c1CSc1nnnn1-c1ccc(C)cc1 | 94.5 | 99% (inactive) | 94.5% (inactive) | 83.2% (inactive) | 69.3% (inactive) | -18.7% (inactive) | 88 | 69.3 | 2.08% (inactive) | -6.98% (inactive)
Cc1nn(C)c(C)c1S(=O)(=O)N1CCCC(C(=O)N2CCN(c3ccc(Cl)cc3)CC2)C1 (stereo not given) | 102 | 70% (inactive) | 102% (inactive) | 87.7% (inactive) | 88.3% (inactive) | 19.3% (inactive) | 69 | 88.3 | -2.43% (inactive) | 3.49% (inactive)
NC(=O)NC(c1ccccc1)c1ccccc1F (stereo not given) | 91 | 106% (inactive) | 91% (inactive) | 91.6% (inactive) | 105% (inactive) | 6.78% (inactive) | 98.3 | 105 | -0.51% (inactive) | -8% (inactive)
Cc1cc(NC(=O)C23CCC(C)(c4nc5cc(Cl)c(Cl)cc5nc42)C3(C)C)no1 (stereo not given) | 124 | 96.5% (inactive) | 124% (inactive) | 88.5% (inactive) | 91.6% (inactive) | 14.6% (inactive) | 77.1 | 91.6 | -3.42% (inactive) | 6.29% (inactive)
O=C(CCN1C(=O)COc2ccccc21)N1CCN(c2ccccn2)CC1 | 130 | 96.5% (inactive) | 130% (inactive) | 114% (inactive) | 106% (inactive) | 27.7% (inactive) | 78.6 | 106 | -2.08% (inactive) | 3.33% (inactive)
COC(=O)c1sc2ccccc2c1NC(=O)c1cccs1 | 97.5 | 99.5% (inactive) | 97.5% (inactive) | 82.1% (inactive) | 82.1% (inactive) | -17.2% (inactive) | 99.3 | 82.1 | -2.08% (inactive) | -5.87% (inactive)
COc1ccc(C2C(C(=O)c3sc(C)nc3C)=C(O)C(=O)N2CCN(C)C)cc1OC (stereo not given) | 108 | 111% (inactive) | 108% (inactive) | 99.3% (inactive) | 86.7% (inactive) | -8.1% (inactive) | 94.8 | 86.7 | -2.27% (inactive) | -2.79% (inactive)
CCOC(=O)c1sc(NC(=O)CNC(=O)Cn2cnc3sc(C)c(C)c3c2=O)nc1C | 94 | 88.5% (inactive) | 94% (inactive) | 93.4% (inactive) | 104% (inactive) | 7.01% (inactive) | 96.7 | 104 | 1.18% (inactive) | 2.26% (inactive)
COCCCNC(=O)c1ccccc1NS(=O)(=O)c1ccc(C)cc1 | 91 | 98% (inactive) | 91% (inactive) | 92.1% (inactive) | 101% (inactive) | 9.35% (inactive) | 91.2 | 101 | -4.27% (inactive) | -5.24% (inactive)
CCOC(=O)C1=C(C)Nc2nnnn2C1c1c[nH]c2ccccc12 (stereo not given) | 110 | 94% (inactive) | 110% (inactive) | 77.3% (inactive) | 104% (inactive) | 7.95% (inactive) | 95.8 | 104 | -2.93% (inactive) | 15.6% (inactive)
COc1ccccc1Nc1nc(N)nc(CSc2nccc(C)n2)n1 | 99 | 90.5% (inactive) | 99% (inactive) | 107% (inactive) | 91% (inactive) | 5.23% (inactive) | 85.7 | 91 | -3.82% (inactive) | 0% (inactive)
C=CCNS(=O)(=O)c1ccc2nsnc2c1 | 102 | 109% (inactive) | 102% (inactive) | 87.8% (inactive) | 100% (inactive) | -1.67% (inactive) | 102 | 100 | 0.27% (inactive) | -2.1% (inactive)
COc1cccc(-n2c(SC3CCOC3=O)nc3ccccc3c2=O)c1 (stereo not given) | 94.5 | 99.5% (inactive) | 94.5% (inactive) | 88.2% (inactive) | 94.4% (inactive) | 10.5% (inactive) | 83.8 | 94.4 | -5.2% (inactive) | -6.03% (inactive)
O=C(CCn1c(=O)sc2ccccc21)Nc1nccs1 | 98.5 | 97% (inactive) | 98.5% (inactive) | 115% (inactive) | 108% (inactive) | 16.8% (inactive) | 91.5 | 108 | -2.6% (inactive) | -0.95% (inactive)
CCOC(=O)c1c(NC(=O)CSc2nnc(-c3cccnc3)o2)sc(C)c1C | 120 | 104% (inactive) | 120% (inactive) | 103% (inactive) | 99.1% (inactive) | 14% (inactive) | 85.1 | 99.1 | -4.34% (inactive) | -8.73% (inactive)
CC(=O)O[C@H]1CSC[C@H]1NC(=O)c1ccccc1 | 98.5 | 97% (inactive) | 98.5% (inactive) | 101% (inactive) | 99.8% (inactive) | 11% (inactive) | 88.8 | 99.8 | -2.13% (inactive) | -1.77% (inactive)
O=C1OC2(c3ccccc3)C3CCCC2C13 | 100 | 120% (inactive) | 100% (inactive) | 97.3% (inactive) | 100% (inactive) | 7.76% (inactive) | 92.4 | 100 | -6.44% (inactive) | 5.87% (inactive)
CCc1cc(=O)oc2cc(OC(C)=O)cc(OC(C)=O)c12 | 116 | 74% (inactive) | 116% (inactive) | 76.8% (inactive) | 95.1% (inactive) | -9.96% (inactive) | 105 | 95.1 | -7.37% (inactive) | -5.5% (inactive)
Cc1cccc(C)c1NC(=O)CC(NCc1ccco1)C(=O)O (stereo not given) | 116 | 85% (inactive) | 116% (inactive) | 118% (inactive) | 109% (inactive) | 13.5% (inactive) | 95.8 | 109 | -7.7% (inactive) | -2.67% (inactive)
CC1CCCCC1NC(=O)CN1CCN(Cc2ccccc2Cl)C1=O (stereo not given) | 102 | 97% (inactive) | 102% (inactive) | 90.9% (inactive) | 80.4% (inactive) | 11.9% (inactive) | 68.5 | 80.4 | -4.68% (inactive) | -7.67% (inactive)
O=C(NCc1ccco1)C(c1ccco1)N(C(=O)Cn1nnc2ccccc21)c1ccc2c(c1)CCC2 (stereo not given) | 95.5 | 92.5% (inactive) | 95.5% (inactive) | 89.7% (inactive) | 99.8% (inactive) | 8.6% (inactive) | 91.2 | 99.8 | -2.8% (inactive) | -5.97% (inactive)
O=C(C1CCCN(S(=O)(=O)c2cnc[nH]2)C1)N1CCN(c2ccc(Cl)cc2)CC1 (stereo not given) | 85.5 | 93% (inactive) | 85.5% (inactive) | 110% (inactive) | 111% (inactive) | 14.8% (inactive) | 96 | 111 | -0.13% (inactive) | -4.92% (inactive)
Cc1ccc(Cn2c(NCCc3ccccc3)nc3c2c(=O)n(C)c(=O)n3C)cc1 | 82.5 | 75% (inactive) | 82.5% (inactive) | 73.5% (inactive) | 91.9% (inactive) | 3.77% (inactive) | 88.1 | 91.9 | -10% (inactive) | -2.7% (inactive)
COc1ccc2[nH]c(=O)c(CN(C(=O)c3ccncc3)C(C)C)cc2c1 | 96 | 108% (inactive) | 96% (inactive) | 113% (inactive) | 98.5% (inactive) | 4.29% (inactive) | 94.2 | 98.5 | -3.12% (inactive) | 4% (inactive)
